Where only a bound is given, the exact number is not on record here.

The values below come from ChEMBL document CHEMBL4813968, “Synthesis and evaluation of 3'-fluorinated 7-deazapurine nucleosides as antikinetoplastid agents” (Eur J Med Chem, 2021).

Series [1] has as its system Leishmania infantum. In words: Antileishmanial activity against Leishmania infantum MHOM/MA(BE)/67 infected in mouse primary peritoneal macrophages treated 2 hrs post-infection and incubated for 5 days by Giemsa staining based microscopic analysis. The following applies: MHOM/MA(BE)/67, Peritoneal macrophage. In kind it is functional, organism-based. The method, boiled down:
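Peritoneal macrophages from mice, harvested 2 days after 2% potato starch stimulation, infected after 48 h with L. infantum in supplemented RPMI-1640 with 5% FCS. Compounds were added 2 h post-infection as a 10-point 4-fold dilution series, final DMSO <1%, and incubated 5 days at 37 °C, 5% CO₂. Amastigotes per macrophage were counted after 10% Giemsa staining, and IC₅₀ was taken from % reduction versus untreated-infected controls.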

Series [2] is described as follows: Selectivity index, ratio of EC50 for human MRC5 cells to EC50 for antitrypanosomal activity against Trypanosoma brucei brucei. In kind it is toxicity. The settings on record: read-out: Ratio EC50. In short, it runs like this:
(§1)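 Selectivity index is the MRC-5 EC₅₀ divided by the parasite EC₅₀.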

A short description of series [3]: Selectivity index, ratio of EC50 for cytotoxicity against human MRC5 cells to EC50 for antitrypanosomal activity against Trypanosoma cruzi Tulahuen CL2 infected in human MRC5 cells. The following applies: read-out: Ratio EC50. In kind it is toxicity, cell-based. The method, boiled down:
as §1

Series [4] has as its system MRC5. The experiment in a line: Cytotoxicity against human MRC5 cells assessed as reduction in cell viability after 3 days by resazurin dye based fluorimetric analysis. The settings on record: MRC5, 72 h. The method, boiled down: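 MRC-5_SV2 cells, 1.5×10⁵ cells/mL in MEM with Earl's salts, L-glutamine, NaHCO₃ and 5% inactivated FCS, were exposed 3 days at 37 °C, 5% CO₂ to a 10-point 4-fold dilution series, final DMSO <1%. Resazurin was added for 4 h, fluorescence read at ex 550/em 590 nm, and IC₅₀ derived versus untreated and medium controls.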
On the technique in general: Resazurin is reduced to fluorescent resorufin, in cell work by metabolically active cells.

The nature of series [5]: Selectivity index, ratio of EC50 for human MRC5 cells to EC50 for antitrypanosomal activity against Trypanosoma brucei rhodesiense. In kind it is toxicity. The settings on record: read-out: Ratio EC50. In short, it runs like this:
as §1

Series [6] is described as follows: Selectivity index, ratio of EC50 for cytotoxicity against mouse primary macrophage to EC50 for antileishmanial activity against Leishmania infantum MHOM/MA(BE)/67 infected in mouse primary peritoneal macrophages. It counts as toxicity. The following applies: read-out: Ratio EC50.
Series [7] concerns Trypanosoma brucei brucei. The experiment in a line: Antitrypanosomal activity against Trypanosoma brucei brucei assessed as parasite growth inhibition. It counts as functional, organism-based.
Series [8] deals with Trypanosoma cruzi. In words: Antitrypanosomal activity against Trypanosoma cruzi Tulahuen CL2 infected in human MRC5 cells assessed as inhibition of parasite growth incubated for 7 days by chlorophenol red-fl-D-galactopyranoside based spectrophotometric analysis. It counts as functional, organism-based. The settings on record: Tulahuen CL2, MRC5, 168 h. In short, it runs like this: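 T. cruzi Tulahuen CL2 β-galactosidase strain was maintained on MRC-5_SV2 cells. Wells held 4×10³ cells plus 4×10⁴ parasites with a 10-point 4-fold compound series, final DMSO <1%. After 7 days at 37 °C, 5% CO₂, substrate was added and absorbance read at 540 nm after 4 h at 37 °C. IC₅₀ was taken from % reduction versus infected and uninfected controls.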

Series [9] deals with Trypanosoma brucei rhodesiense. The experiment in a line: Antitrypanosomal activity against Trypanosoma brucei rhodesiense assessed as parasite growth inhibition. It counts as functional, organism-based.
The test system of series [10] is Macrophage. In words: Cytotoxicity against mouse primary macrophage cells assessed as reduction in cell viability. In kind it is cell-based. In short, it runs like this:
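Macrophage toxicity was scored microscopically within the L. infantum assays, using cell detachment, lysis and granulation. At least 500 cells over adjacent fields were scored semi-quantitatively, and CC₅₀ was taken from % reduction in normal cells versus untreated controls.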

The EC50 is the concentration at which the effect is half-maximal. Turning to `Cc1cc(-c2cn([C@@H]3O[C@H](CO)[C@H](F)[C@H]3O)c3ncnc(N)c23)ccc1Cl`, the EC50 in [1] was found to be 5.34 µM; in series [4], 20.9 µM; in [7], 7.23 µM; in series [8] it was 0.75 µM; in [9], 3.61 µM; in [10] it was 8 µM. Further, the selectivity ratio worked out at 3 in series [2], 28 in [3], 6 in [5] and 1 in series [6].
`NC(=O)c1cn([C@@H]2O[C@H](CO)[C@@H](F)[C@H]2O)c2ncnc(N)c12`: the EC50 in [1] was determined as 32.5 µM; in series [4], 2.38 µM; in series [7], 2.34 µM; in series [8] it was 7.1 µM; in series [9], 0.12 µM; in series [10], 32 µM. Besides, the selectivity ratio in series [2] was 1; in series [3] it was under 1; in series [5] it was 20; in [6] it was 1.
For the compound `C#Cc1cn([C@@H]2O[C@H](CO)[C@@H](F)[C@H]2O)c2ncnc(N)c12`, the EC50 in [1] worked out at 0.13 µM; in series [4] it was 0.16 µM; in series [7] it was 0.04 µM; in series [8] it was 0.04 µM; in [9], 0.02 µM; in series [10] it was 0.13 µM. Besides, the selectivity ratio was determined as 4 in [2], 4 in series [3], 7 in [5] and 1 in series [6].
As for `COc1ccc(-c2cn([C@@H]3O[C@H](CO)[C@@H](F)[C@H]3O)c3ncnc(N)c23)cc1`, the EC50 turned out to be 32.5 µM in [1]; 14.1 µM in series [4]; 43.6 µM in series [7]; 8.61 µM in series [8]; 25.7 µM in series [9]; 32 µM in series [10]. Besides, the selectivity ratio in series [2] is under 1; in [3], 2; in series [5], under 1; in [6], 1.
Regarding `C=Cc1cn([C@@H]2O[C@H](CO)[C@@H](F)[C@H]2O)c2ncnc(N)c12`, the EC50 in [1] is 39.3 µM; in series [4], 20.2 µM; in series [7], 0.81 µM; in series [8], 0.65 µM; in [9], 0.34 µM; in [10], over 64 µM. The selectivity ratio in [2] was 25; in series [3] it was 31; in series [5], 59; in series [6], over 1.
As to `Nc1ncnc2c1c(-c1ccc(Cl)c(Cl)c1)cn2[C@@H]1O[C@H](CO)[C@H](F)[C@H]1O`, the EC50 in [1] is 3.87 µM; in series [4] it was 7.38 µM; in series [7], 2.34 µM; in series [8], under 0.21 µM; in [9] it was 1.72 µM; in [10] it was 8 µM. The selectivity ratio in series [2] is 3; in series [3], 35; in series [5], 4; in [6] it was 2.
Consider `Nc1ncnc2c1c(Br)cn2[C@@H]1O[C@H](CO)[C@H](F)[C@H]1O`, for which the EC50 in series [1] stood at 8.2 µM; in series [4], 0.75 µM; in series [7], 0.032 µM; in series [8], 7.46 µM; in series [9] it was 0.0049 µM; in series [10], 20 µM. Besides, the selectivity ratio in series [2] is 23; in series [3] it was under 1; in series [5] it was 152; in [6], 2.
With `Nc1ncnc2c1c(-c1ccc(Cl)c(Cl)c1)cn2[C@@H]1O[C@H](CO)[C@@H](F)[C@H]1O`, the EC50 in [1] was 2.83 µM; in [4] it was 4.14 µM; in series [7], 2.7 µM; in series [8], 0.22 µM; in series [9] it was 1.55 µM; in series [10] it was 8 µM. For the same compound, the selectivity ratio worked out at 1 in series [2], 19 in [3], 2 in series [5] and 3 in series [6].
